Published values of several laboratories.
Compare with care: the assays were run in different laboratories.
Target: Adenosine receptor A3 (ADORA3, Homo sapiens, UniProt P0DMS8)
Sequence (P0DMS8 1-318, as in one of the studies): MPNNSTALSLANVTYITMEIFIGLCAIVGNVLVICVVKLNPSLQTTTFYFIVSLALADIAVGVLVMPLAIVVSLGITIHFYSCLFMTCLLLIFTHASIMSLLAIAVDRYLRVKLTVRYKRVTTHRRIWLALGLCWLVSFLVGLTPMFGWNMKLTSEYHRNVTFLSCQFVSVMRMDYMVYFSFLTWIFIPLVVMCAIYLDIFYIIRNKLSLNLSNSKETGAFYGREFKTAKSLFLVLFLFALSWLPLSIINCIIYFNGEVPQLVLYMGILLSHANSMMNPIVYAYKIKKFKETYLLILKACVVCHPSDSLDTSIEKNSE

The inhibition of `CN(CCN1CCC(OC(=O)Nc2ccccc2-c2ccccc2)CC1)C(=O)c1ccc(CN2CCC(C(N)=O)CC2)cc1` is reported as -12% (ligand displacement; radioligand; 1 µM).
With `CCOC(=O)[C@@]12C[C@@H]1[C@@H](n1cnc3c(N[C@H](C4CCC4)C4CC4)nc(I)nc31)[C@H](O)[C@@H]2O` the inhibition was 88% (ligand displacement; radioligand; 10 µM).
For `C[C@H](C(=O)N[C@H]1COc2ccccc2[C@@H]1S(C)(=O)=O)c1ccc(F)cc1`, the inhibition was 11% (cell-free assay; 10 µM).
`COCCN(CCOC)C(=O)[C@@]12C[C@@H]1[C@@H](n1cnc3c(N)nc(Cl)nc31)[C@H](O)[C@@H]2O` has an inhibition of 51% (ligand displacement; radioligand; 10 µM).
The inhibition of `COc1ccc(S(=O)(=O)N2CCCCC2)cc1C` is reported as less than 30% (ligand displacement; radioligand; 10 µM).
`CC(C)Cn1cnc2c(N)nc3ccccc3c21` has an inhibition of 16% (ligand displacement; radioligand; 10 µM).
`CCNC(=O)[C@H]1O[C@@H](n2cnc3c(N)ncnc32)[C@H](O)[C@@H]1O` gave an Emax of 99.5% (β-arrestin recruitment; agonist; HEK-293T).
`COCc1c(-c2cc3cc(C)cc(OC)c3s2)c2c(N)ncnn2c1CN1CCNC(=O)C1` has an inhibition of 39% (ligand displacement; radioligand; 10 µM).
For `CCN(CC)CCCC[C@H](NC(=O)[C@H](CC(C)C)NC(=O)[C@H](C)NC(=O)[C@H](Cc1ccccc1)NC(=O)c1ccc(C(C)(C)C)cc1)C(=O)N[C@@H](CO)C(=O)OC`, the remaining binding was 96.9% (ligand displacement; radioligand; 10 µM).
With `CC(C)N1CCC[C@H]1CNC(=O)c1cn(C2CCCC2)c(=O)c2c1c1ccccc1n2C` the inhibition was 14% (ligand displacement; radioligand; 10 µM).
With `c1ccc(C(NCCNC(c2ccccc2)c2ccccc2)c2ccccc2)cc1` the inhibition was 70% (cell-free assay; 10 µM).
`CCCCSC[C@@]12C[C@@H]1[C@@H](n1cnc3c(NC(C4CCCC4)C4CCCC4)nc(Cl)nc31)[C@H](O)[C@@H]2O` gave an inhibition of 33% (ligand displacement; radioligand; 10 µM).
With `O=C(Nc1cccnn1)N1CCN([C@@H]2CCOc3cc(C(F)(F)F)ccc32)CC1` the inhibition was 25% (ligand displacement; 20 µM).
